Where a SMILES comes first, the peptide text is derived from it. [ ]: non-standard residue; d: D form. ξ: configuration not given here. Bip = N[C@@H](Cc1ccc(-c2ccccc2)cc1)C(=O)O; ξBip = NC(Cc1ccc(-c2ccccc2)cc1)C(=O)O; ξDip = NC(C(=O)O)C(c1ccccc1)c1ccccc1
What was measured:
Cytochrome P450 2C9 = Cytochrome P450 2C9 (Homo sapiens, UniProt P11712); assay: Inhibition of CYP2C9 in human liver microsomes using diclofenac as substrate assessed as reduction in substrate hydroxylation incubated for 5 mins in presence of beta-NADPH measured by LC-MS/MS analysis; type: ADME, Microsome
Sequence of Cytochrome P450 2C9 (P11712 whole entry, canonical isoform): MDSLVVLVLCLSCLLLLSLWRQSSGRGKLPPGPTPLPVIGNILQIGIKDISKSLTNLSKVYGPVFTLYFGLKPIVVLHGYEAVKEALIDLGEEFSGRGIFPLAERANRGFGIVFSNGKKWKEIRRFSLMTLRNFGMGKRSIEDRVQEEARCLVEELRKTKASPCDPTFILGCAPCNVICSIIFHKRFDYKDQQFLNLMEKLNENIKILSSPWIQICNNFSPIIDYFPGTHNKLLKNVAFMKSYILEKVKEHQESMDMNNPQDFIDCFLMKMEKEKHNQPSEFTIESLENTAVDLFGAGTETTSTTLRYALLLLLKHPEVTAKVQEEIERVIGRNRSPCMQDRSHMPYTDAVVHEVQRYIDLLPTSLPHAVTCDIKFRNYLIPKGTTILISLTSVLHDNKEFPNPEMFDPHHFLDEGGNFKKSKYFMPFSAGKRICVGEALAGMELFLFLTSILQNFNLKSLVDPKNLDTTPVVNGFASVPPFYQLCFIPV
How it was run: (§1)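 Pooled human liver microsomes (50 donors) in 100 mM phosphate, pH 7.4, with 2 mM β-NADPH. Protein 0.1 mg/mL (2A6, 2C8, 2C9, 2E1, 3A4) or 0.3 mg/mL (1A2, 2B6, 2C19, 2D6). Test article 0–100 μM final, preincubated ~37 °C 5 or 30 min before isoform-selective substrate. Quenched in methanol with internal standard. Metabolite measured by LC–MS/MS against standard curve. Duplicates, with selective inhibitor positive controls.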

[1] = Stability in pooled and cryopreserved human hepatocytes assessed as half life at 1 uM measured for 90 mins by LC-MS/MS analysis; type: ADME, cell-based, Hepatocyte
How it was run: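 Pooled cryopreserved rat or human hepatocytes, 0.5 million cells/mL, ~37 °C, peptide at 1 μM initial. Supernatants analysed by LC–MS/MS with peak height referenced to time zero. t1/2 = −0.693/slope of ln concentration vs time. Duplicate experiments. Testosterone, midazolam and 4-methylumbelliferone served as metabolic-competence controls.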

[2] = Drug recovery in human plasma incubated for 20 hrs in presence of serine protease inhibitor AEBSF (reference value: 176 ng/ml); type: ADME, cell-free
SH-SY5Y = assay: Cytotoxicity against human SH-SY5Y cells assessed as inhibition of cell proliferation incubated for 4 hrs by MTS assay; type: functional, cell-based
How it was run: (§2)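 Cells grown in RPMI-1640 with 2 mM L-glutamine and 10% FBS, plated, then held 24 h at 37 °C. Adherent lines washed once in FBS-free medium. Cells exposed 4 h at 37 °C, 5% CO2 in FBS-free medium to 10 concentrations (1/4 steps, 400 μM top). 1% Triton X-100 served as positive control. MTS/PMS added for 2 h, then OD 490 nm read. IC50 from semilog curves; three independent experiments, quadruplicate wells.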

[3] = Hemolytic activity in human red blood cells incubated for 1 hr by spectrophotometric microtiter plate reader method; type: toxicity, cell-based, Erythrocyte
K562 = assay: Cytotoxicity in imatinib resistant human K562 cells assessed as inhibition of cell proliferation incubated for 4 hrs by MTS assay; type: functional, cell-based; details: K562, 4 h
How it was run: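 Oncodesign panel MTS/PMS assay. Cells in RPMI-1640 + 10% FBS. After 24 h pre-plating, adherent lines washed in FBS-free medium. Cells exposed 4 h at 37 °C in FBS-free medium to 10 concentrations, 1/4 dilutions from 400 μM top. Triton X-100 (1% final) positive control. MTS/PMS added, 2 h, OD 490 nm. IC50 from semilog curves. Three independent experiments, quadruplicate wells.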

Cytochrome P450 2C8 = Cytochrome P450 2C8 (Homo sapiens, UniProt P10632); assay: Inhibition of CYP2C8 in human liver microsomes using paclitaxel as substrate assessed as reduction in substrate hydroxylation incubated for 5 mins in presence of beta-NADPH measured by LC-MS/MS analysis; type: ADME, Microsome; how it was run: as §1
Sequence of Cytochrome P450 2C8 (P10632 whole entry): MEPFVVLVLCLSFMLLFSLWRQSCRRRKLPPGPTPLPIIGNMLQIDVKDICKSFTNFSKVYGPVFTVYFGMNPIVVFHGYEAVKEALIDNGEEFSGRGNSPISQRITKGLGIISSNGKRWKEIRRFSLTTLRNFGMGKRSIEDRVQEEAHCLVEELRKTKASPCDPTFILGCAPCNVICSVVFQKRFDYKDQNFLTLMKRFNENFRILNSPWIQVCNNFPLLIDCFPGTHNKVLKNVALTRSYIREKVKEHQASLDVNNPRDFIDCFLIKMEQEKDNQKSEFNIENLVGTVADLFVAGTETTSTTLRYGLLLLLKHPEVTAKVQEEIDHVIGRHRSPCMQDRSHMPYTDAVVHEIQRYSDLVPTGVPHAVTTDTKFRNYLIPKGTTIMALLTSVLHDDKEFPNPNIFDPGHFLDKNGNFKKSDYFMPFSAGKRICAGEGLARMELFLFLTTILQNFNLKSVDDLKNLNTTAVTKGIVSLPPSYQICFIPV

A-431 = assay: Cytotoxicity against human A-431 cells assessed as inhibition of cell proliferation incubated for 4 hrs by MTS assay; type: functional, cell-based; details: A-431, 4 h; how it was run: as §2
[4] = Drug uptake in Beagle dog Red blood cells at 60 mins by LC-MS/MS analysis; type: ADME, cell-based, Canis lupus familiaris; details: erythrocyte, 1 h
How it was run: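 Pooled fresh whole blood (≥3 male and 3 female human, beagle dog or rat donors) spiked to 200 ng/mL. Incubated ~37 °C on rotary mixer over 0–120 min. Hematocrit determined. Blood and plasma analysed by LC–MS/MS. Blood/plasma ratio = Cb/C. Cell association = {[C(1 − H)]/Cb} × 100. Values at 60 min, mean of two independent measurements.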

RPMI-8226 = assay: Cytotoxicity against human RPMI-8226 cells assessed as inhibition of cell proliferation incubated for 4 hrs by MTS assay; type: functional, cell-based; details: RPMI-8226, 4 h; how it was run: as §2
MDA-MB-435S = assay: Cytotoxicity against human MDA-MB-435S cells assessed as inhibition of cell proliferation incubated for 4 hrs by MTS assay; type: functional, cell-based; how it was run: as §2
Raji = assay: Cytotoxicity against human Raji cells assessed as inhibition of cell proliferation incubated for 4 hrs by MTS assay; type: functional, cell-based; how it was run: as §2
[5] = Cytotoxicity against human MRC5 cells assessed as inhibition of cell proliferation incubated for 4 hrs by MTS assay; type: toxicity, cell-based; how it was run: as §2
SK-MEL-2 = assay: Cytotoxicity against human SK-MEL-2 cells assessed as inhibition of cell proliferation incubated for 4 hrs by MTS assay; type: functional, cell-based; details: SK-MEL-2, 4 h; how it was run: as §2
SK-HEP1 = assay: Cytotoxicity against human SK-HEP1 cells assessed as inhibition of cell proliferation incubated for 4 hrs by MTS assay; type: functional, cell-based; details: SK-HEP1, 4 h; how it was run: as §2
Cytochrome P450 2A6 = Cytochrome P450 2A6 (Homo sapiens, UniProt P11509); assay: Inhibition of CYP2A6 in human liver microsomes using coumarin as substrate assessed as reduction in substrate hydroxylation incubated for 30 mins in presence of beta-NADPH measured by LC-MS/MS analysis; type: ADME, Microsome; how it was run: as §1
Sequence of Cytochrome P450 2A6 (P11509 whole entry): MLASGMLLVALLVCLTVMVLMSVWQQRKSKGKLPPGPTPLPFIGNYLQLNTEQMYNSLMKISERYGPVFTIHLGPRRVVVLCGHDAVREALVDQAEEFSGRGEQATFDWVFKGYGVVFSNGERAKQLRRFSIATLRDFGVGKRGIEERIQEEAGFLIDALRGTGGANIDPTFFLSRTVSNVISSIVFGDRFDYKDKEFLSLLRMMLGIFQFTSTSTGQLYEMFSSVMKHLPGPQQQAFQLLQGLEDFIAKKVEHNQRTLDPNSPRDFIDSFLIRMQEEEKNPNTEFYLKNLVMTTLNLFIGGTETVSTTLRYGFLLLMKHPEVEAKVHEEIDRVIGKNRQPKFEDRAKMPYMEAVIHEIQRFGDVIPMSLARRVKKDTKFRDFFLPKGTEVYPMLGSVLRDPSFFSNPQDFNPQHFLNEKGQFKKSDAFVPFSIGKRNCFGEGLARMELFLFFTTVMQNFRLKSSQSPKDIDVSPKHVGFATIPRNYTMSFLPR

MDA-MB-231 = assay: Cytotoxicity against human MDA-MB-231 cells assessed as inhibition of cell proliferation incubated for 4 hrs by MTS assay; type: functional, cell-based; details: MDA-MB-231, 4 h; how it was run: as §2
[6] = Cytotoxicity against human Hs 445 cells assessed as inhibition of cell proliferation incubated for 4 hrs by MTS assay; type: functional, cell-based; details: Hs 445, 4 h; how it was run: as §2
[7] = Stability in pooled and cryopreserved human hepatocytes assessed as intrinsic clearance measured per 10^6 cells at 1 uM measured for 90 mins by LC-MS/MS analysis; type: ADME, cell-based, Hepatocyte; details: read-out: CLH
How it was run: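 Pooled cryopreserved hepatocytes at 0.5 million cells/mL, incubated at about 37 °C with 1 μM initial peptide. Supernatant after centrifugation analysed by LC–MS/MS (MRM) using a D-Trp7,9,10-substance P internal standard. Peak height was referenced to time zero, and t1/2 = −0.693/slope of ln concentration vs time. Clint = 0.693/t1/2 × Vinc per million cells. Testosterone, midazolam and 4-methylumbelliferone were the positive controls. Duplicates; mean of two experiments.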

HepG2 = assay: Cytotoxicity against human HepG2 cells assessed as inhibition of cell proliferation incubated for 4 hrs by MTS assay; type: functional, cell-based; details: HepG2, 4 h; how it was run: as §2
[8] = Protein binding in Beagle dog plasma assessed as bound fraction at 200 to 1000 ng/ml incubated for 20 hrs in presence of AEBSF by LC-MS/MS analysis; type: ADME, cell-free, Canis lupus familiaris; details: dose 200-1000 ng/ml, read-out: PPB
How it was run: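 Pooled plasma (human volunteers; Han Wistar rat; Beagle dog) containing AEBSF 1 mg/mL. Spiked to 200, 500 or 1000 ng/mL final, in duplicate. Ultracentrifuged 45 000 rpm, 37 °C, 20 h. Supernatant quantified by LC–MS/MS. % bound = [(C − CS)/C] × 100. Values are upper limits because of residual degradation.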

A498 = assay: Cytotoxicity against human A498 cells assessed as inhibition of cell proliferation incubated for 4 hrs by MTS assay; type: functional, cell-based; details: A498, 4 h; how it was run: as §2
Cytochrome P450 3A4 = Cytochrome P450 3A4 (Homo sapiens, UniProt P08684); assay: Inhibition of CYP3A4 in human liver microsomes using midazolam as substrate assessed as reduction in substrate hydroxylation incubated for 5 mins in presence of beta-NADPH measured by LC-MS/MS analysis; type: ADME, Microsome; how it was run: as §1
Sequence of Cytochrome P450 3A4 (P08684 whole entry): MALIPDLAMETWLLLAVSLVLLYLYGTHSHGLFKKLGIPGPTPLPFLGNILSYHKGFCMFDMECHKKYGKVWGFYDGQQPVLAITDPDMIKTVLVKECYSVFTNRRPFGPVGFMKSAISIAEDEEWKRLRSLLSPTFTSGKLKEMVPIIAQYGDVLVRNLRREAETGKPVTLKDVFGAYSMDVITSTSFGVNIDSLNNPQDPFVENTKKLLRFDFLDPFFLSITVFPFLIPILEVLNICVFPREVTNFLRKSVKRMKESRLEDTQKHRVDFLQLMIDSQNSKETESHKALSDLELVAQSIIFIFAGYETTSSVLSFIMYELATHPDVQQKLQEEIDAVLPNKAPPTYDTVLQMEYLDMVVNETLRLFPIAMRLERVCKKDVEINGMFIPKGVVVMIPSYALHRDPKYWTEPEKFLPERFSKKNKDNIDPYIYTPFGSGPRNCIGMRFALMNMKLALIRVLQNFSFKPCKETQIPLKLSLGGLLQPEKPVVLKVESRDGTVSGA

SMILES | IC50 (SH-SY5Y) [µM] | IC50 (K562) [µM] | IC50 (A-431) [µM] | IC50 (RPMI-8226) [µM] | IC50 (MDA-MB-435S) [µM] | IC50 (Raji) [µM] | IC50 at 4 h [5] [µM] | IC50 (SK-MEL-2) [µM] | IC50 (SK-HEP1) [µM] | IC50 (MDA-MB-231) [µM] | IC50 [6] [µM] | IC50 (HepG2) [µM] | IC50 (A498) [µM] | further results
NCCCC[C@H](NC(=O)C(NC(=O)[C@H](Cc1c[nH]c2ccccc12)NC(=O)[C@H](CCCCN)NC(=O)[C@H](CCCCN)NC(=O)[C@H](Cc1c[nH]c2ccccc12)NC(=O)[C@H](Cc1c[nH]c2ccccc12)NC(=O)[C@H](CCCCN)NC(=O)[C@@H](N)CCCCN)C(c1ccccc1)c1ccccc1)C(N)=O (stereo not given in full) (H-KKWWKKW[ξDip]K-NH2) | 3.3 | 3 | 3.2 | 1.9 | 3.1 | 4.9 | 9.2 | 5.2 | 5.1 | 3.6 | 1.7 | 6.7 | 2.9 | IC50 (Cytochrome P450 2C9): 8.8 µM; half-life at 1 µM [1]: 1.07 h; Drug recovery [2]: 131 ng/mL; EC50 at 1 h [3]: > 695 µM; IC50 (Cytochrome P450 2C8): 10.2 µM; Drug uptake [4]: 76%; IC50 (Cytochrome P450 2A6): 26.3 µM; hepatocyte CLint at 1 µM [7]: 22 µL/min/1e6 cells; fraction unbound at 20 h [8]: > 0.08; IC50 (Cytochrome P450 3A4): 18.8 µM
NCCCC[C@H](NC(=O)[C@H](Cc1c[nH]c2ccccc12)NC(=O)[C@H](Cc1c[nH]c2ccccc12)NC(=O)[C@H](CCCCN)NC(=O)[C@H](CCCCN)NC(=O)[C@H](Cc1c[nH]c2ccccc12)NC(=O)[C@H](Cc1ccc(-c2ccccc2)cc1)NC(=O)[C@H](CCCCN)NC(=O)[C@@H](N)CCCCN)C(N)=O (H-KK[Bip]WKKWWK-NH2) | 8.8 | 7.6 | 7.1 | 4.1 | 9.8 | 8.7 | 27.9 | 11 | 7.9 | 9.3 | 2.5 | 8.7 | 6.4 | –
NCCCC[C@H](NC(=O)[C@H](Cc1c[nH]c2ccccc12)NC(=O)[C@H](Cc1c[nH]c2ccccc12)NC(=O)[C@H](CCCCN)NC(=O)[C@H](CCCCN)NC(=O)[C@H](Cc1c[nH]c2ccccc12)NC(=O)C(Cc1ccc(-c2ccccc2)cc1)NC(=O)[C@H](CCCCN)NC(=O)[C@@H](N)CCCCN)C(N)=O (stereo not given in full) (H-KK[ξBip]WKKWWK-NH2) | 7.8 | 7.9 | 7.2 | 4 | 11.4 | 16.1 | 30.9 | 13.4 | 12.6 | 10.8 | 4.2 | 14.8 | 7.9 | –
N=C(N)NCCC[C@H](NC(=O)[C@H](Cc1c[nH]c2ccccc12)NC(=O)[C@H](Cc1c[nH]c2ccccc12)NC(=O)[C@H](CCCNC(=N)N)NC(=O)[C@H](CCCNC(=N)N)NC(=O)C(NC(=O)[C@H](Cc1c[nH]c2ccccc12)NC(=O)[C@H](CCCNC(=N)N)NC(=O)[C@@H](N)CCCNC(=N)N)C(c1ccccc1)c1ccccc1)C(N)=O (stereo not given in full) (H-RRW[ξDip]RRWWR-NH2) | 5.4 | 7.7 | 5.5 | 4.1 | 8 | 11.3 | 14.6 | 10.6 | 6.3 | 7.6 | 2.2 | 16.6 | 5.7 | –
NCCCC[C@H](NC(=O)[C@H](Cc1c[nH]c2ccccc12)NC(=O)[C@H](CCCCN)NC(=O)[C@H](CCCCN)NC(=O)C(NC(=O)[C@H](Cc1c[nH]c2ccccc12)NC(=O)[C@H](CCCCN)NC(=O)[C@H](CCCCN)NC(=O)[C@@H](N)Cc1c[nH]c2ccccc12)C(c1ccccc1)c1ccccc1)C(N)=O (stereo not given in full) (H-WKKW[ξDip]KKWK-NH2) | 12.7 | 9 | 11.7 | 6 | 14.1 | 12.5 | 28 | 18.4 | 15.6 | 13 | 6.5 | 20.1 | 13.9 | –
